The results in this text go back to ChEMBL document CHEMBL1800057, “Discovery of dual inducible/neuronal nitric oxide synthase (iNOS/nNOS) inhibitor development candidate 4-((2-cyclobutyl-1H-imidazo[4,5-b]pyrazin-1-yl)methyl)-7,8-difluoroquinolin-2(1H)-one (KD7332) part 2: identification of a novel, potent, and selective series of benzimidazole-quinolinone …” (J Med Chem, 2010).

Data set [1] concerns Mus musculus. Nature of the data set: Antinociceptive activity against formalin-induced pain in mouse assessed as attenuation of nocifensive phase 2 behaviors during phase 2 (25 to 45 mins post formalin injection) administered via oral gavage 30 mins before to formalin challenge. The format is functional. An outline of the steps: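 Mice were given compound by oral gavage in PEG/Tween 80/PVP + CMC vehicle 30 min before 20 μL of 5% formalin was injected into the left hind paw. Paw flinching, licking and biting were timed in 5 min bins by a single observer. Read-out was time in nociceptive behaviour at 25-45 min. Mean ± SE, n = 5-6, one-way ANOVA with post hoc tests.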

For data set [2], the system named is Mus musculus. The data set is described as follows: Neurotoxicity in C57Bl/6j mouse assessed as inability to maintain equilibrium on rotarod up to 1000 mg/kg, po determined 1 to 3 hrs postdose by rotarod test. The format is toxicity, organism-based. The arrangement: dose 1000 mg/kg, route oral. Particulars: in vivo. An outline of the steps: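 Male C57Bl/6j mice were acclimated to the rotarod at 4 rpm, then given two training sessions on an accelerating rod (4-40 rpm over 300 s). Only mice with latencies >60 s were kept. After oral dosing, latency to fall from the accelerating rod was recorded at 1, 2 and 3 h.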

Data set [3] relates to Mus musculus. Nature of the data set: Antiallodynic activity against von Frey hair mechanically stimulated neuropathic pain in mouse Chung model of neuropathic pain assessed as attenuation of tactile allodynia at 300 mg/kg, po. The format is functional, organism-based. The arrangement: dose 300 mg/kg.
Data set [4] addresses T1, Nitric oxide synthase 3 (Homo sapiens) (UniProt P29474).
T1 sequence (whole entry): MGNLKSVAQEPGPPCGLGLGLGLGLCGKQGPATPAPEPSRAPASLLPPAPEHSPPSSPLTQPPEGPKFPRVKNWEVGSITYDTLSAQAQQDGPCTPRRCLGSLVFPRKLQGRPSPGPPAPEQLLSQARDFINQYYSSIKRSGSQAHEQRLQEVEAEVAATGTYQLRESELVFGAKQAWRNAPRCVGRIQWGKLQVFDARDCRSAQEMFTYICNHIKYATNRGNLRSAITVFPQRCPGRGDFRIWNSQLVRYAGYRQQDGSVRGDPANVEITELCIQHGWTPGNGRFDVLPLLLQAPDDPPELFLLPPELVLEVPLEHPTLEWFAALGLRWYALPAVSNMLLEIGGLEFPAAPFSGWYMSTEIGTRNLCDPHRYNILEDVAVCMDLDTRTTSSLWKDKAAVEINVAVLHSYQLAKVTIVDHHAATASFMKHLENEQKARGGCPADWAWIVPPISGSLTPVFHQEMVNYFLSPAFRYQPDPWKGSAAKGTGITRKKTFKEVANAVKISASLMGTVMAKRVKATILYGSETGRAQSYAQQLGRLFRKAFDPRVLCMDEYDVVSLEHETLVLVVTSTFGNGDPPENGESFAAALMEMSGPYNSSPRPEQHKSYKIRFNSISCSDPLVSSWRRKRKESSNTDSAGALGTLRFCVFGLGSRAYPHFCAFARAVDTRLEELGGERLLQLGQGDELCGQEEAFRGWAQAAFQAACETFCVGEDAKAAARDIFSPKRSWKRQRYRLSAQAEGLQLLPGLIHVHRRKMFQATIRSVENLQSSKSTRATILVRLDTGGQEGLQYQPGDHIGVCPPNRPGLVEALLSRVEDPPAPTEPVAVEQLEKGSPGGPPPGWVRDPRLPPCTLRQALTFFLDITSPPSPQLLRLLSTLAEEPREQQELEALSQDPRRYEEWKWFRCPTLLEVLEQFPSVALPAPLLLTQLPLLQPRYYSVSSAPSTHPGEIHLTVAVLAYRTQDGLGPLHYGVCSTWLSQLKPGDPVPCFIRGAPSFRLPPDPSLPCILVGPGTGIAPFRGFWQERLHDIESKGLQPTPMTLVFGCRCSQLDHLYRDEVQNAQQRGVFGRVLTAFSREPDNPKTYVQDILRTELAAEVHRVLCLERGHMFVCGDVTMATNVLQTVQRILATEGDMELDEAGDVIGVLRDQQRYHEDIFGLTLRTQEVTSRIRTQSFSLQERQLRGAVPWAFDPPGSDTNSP
The data set is described as follows: Inhibition of human eNOS expressed in HEK293 cells assessed as inhibition A23187 induced nitric oxide production at 100 uM incubated for 24 hrs measured after 18 hrs of […] challenge using 2,3-diaminonaphthalene by fluorescence assay. The format is cell-based.

Data set [5] deals with T2, Nitric oxide synthase, inducible (Homo sapiens, UniProt P35228). Nature of the data set: Inhibition of human iNOS expressed in HEK293 cells assessed as inhibition of nitric oxide production after 18 hrs using 2,3-diaminonaphthalene by fluorescence assay. The format is cell-based. An outline of the steps: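 HEK293 cells grown to ~70% confluence in DMEM/10% FBS with pen/strep, transiently transfected with 10 μg human or murine iNOS plasmid plus Fugene 6 for 4 h at 37 °C, 10% CO2. Cells replated at 5e5 cells/mL and dosed with compound at once; 1400W (100 μM final) as positive control. After 18 h, DAN (10 μg/mL final) in HCl (0.1 N final) added for 20 min at room temperature. Fluorescence read after NaOH (0.12 N final).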

Data set [6] has as its target T3, Nitric oxide synthase 1 (Homo sapiens, UniProt P29475). Nature of the data set: Inhibition of human nNOS expressed in HEK293 cells assessed as inhibition ionomycin induced nitric oxide production incubated for 24 hrs measured after 18 hrs of ionomycin challenge using 2,3-diaminonaphthalene by fluorescence assay. The format is cell-based. An outline of the steps:
(§1)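 HEK293 cells transfected for 4 h at 37 °C with human nNOS (10 μg) or human eNOS (15 μg) plasmid (Fugene 6, 3:1). Cells replated at 5e5 cells/mL and dosed with compound at once; SEITU (100 μM final) as positive control. After 24 h, cells activated with A23187 (83 nM final) for eNOS or ionomycin (30 μM final) for nNOS. NO read 18 h later as nitrite-DAN fluorescence.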

The species entered for data set [7] is Homo sapiens. Nature of the data set: Ratio of IC50 for human nNOS to EC50 for human iNOS.
The next data set deals with Liver. Nature of the data set: Half life in mouse liver microsomes assessed as formation of oxidation product and glucuronide conjugate. The format is ADME, Microsome. An outline of the steps:
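Mouse liver microsomes run under combined phase I oxidation and phase II glucuronide conjugation; half-life reported in minutes.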
(Liver microsomes are vesicles of endoplasmic reticulum, rich in cytochrome P450 enzymes.)

The target of another data set is T4, Nitric oxide synthase 3 (Homo sapiens, UniProt P29474).
T4 sequence (P29474 whole entry): T1 sequence (whole entry)
Nature of the data set: Inhibition of human eNOS expressed in HEK293 cells assessed as inhibition A23187 induced nitric oxide production incubated for 24 hrs measured after 18 hrs of […] challenge using 2,3-diaminonaphthalene by fluorescence assay. The format is cell-based. An outline of the steps:
as §1

The species named for data set [8] is Homo sapiens. The data set is described as follows: Ratio of IC50 for human eNOS to EC50 for human iNOS.
Data set [9] concerns the target T3, Nitric oxide synthase 1. The data set is described as follows: Inhibition of human nNOS expressed in HEK293 cells assessed as inhibition ionomycin induced nitric oxide production at 100 uM incubated for 24 hrs measured after 18 hrs of ionomycin challenge using 2,3-diaminonaphthalene by fluorescence assay. The format is cell-based.
Another data set concerns Rhesus monkey. Nature of the data set: Inhibition of capsaicin-induced thermal hyperalgesia in rhesus monkey model. The format is functional, organism-based. Particulars: Macaca mulatta.
Data set [10] concerns Mus musculus. Nature of the data set: Antiallodynic activity against von Frey hair mechanically stimulated neuropathic pain in mouse Chung model of neuropathic pain assessed as attenuation of tactile allodynia at 30 mg/kg, po. The format is functional, organism-based. The arrangement: dose 30 mg/kg. An outline of the steps:
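Spinal nerve ligation (Chung) surgery done under isoflurane anaesthesia (5% induction, 2-3% maintenance). Only mice with baseline 50% withdrawal threshold ~0.2-0.3 g at days 5-10 after surgery were included. Von Frey filaments applied for 10 s each; 50% threshold calculated by Dixon up-down method. Compound given po at 30 mg/kg, and also 30 mg/kg BID for four days.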

For data set [11], the system named is Mus musculus. The data set is described as follows: Antiallodynic activity against von Frey hair mechanically stimulated neuropathic pain in mouse Chung model of neuropathic pain assessed as attenuation of tactile allodynia at 30 mg/kg, po bid for 4 days. The format is functional, organism-based. More on the design: dose 30 mg/kg. An outline of the steps:
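Spinal nerve ligation in mice under isoflurane (5% induction, 2-3% maintenance). Von Frey filaments pressed on the paw for up to 10 s. 50% withdrawal threshold derived by Dixon's up-down method. Only mice with baseline thresholds of ~0.2-0.3 g between 5 and 10 days post-surgery were included. Dosing was oral.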

Data set [12] is described as follows: Plasma clearance in mouse. The format is ADME, organism-based.
Data set [13] in a line: Oral bioavailability in mouse at 10 mg/kg. The format is ADME, organism-based. Particulars: in vivo.
Data set [14] can be described thus: Half life in mouse. The format is ADME, organism-based. As to conditions: in vivo.
The nature of data set [15]: Half life in mouse at 1 mg/kg, iv and 10 mg/kg, po. Particulars: in vivo. The format is ADME, organism-based.
Data set [16] can be described thus: Volume of distribution at steady state in mouse at 1 mg/kg, iv and 10 mg/kg, po. The format is ADME, organism-based. Particulars: in vivo, read-out: Vdss.
Data set [17] concerns the target T2, Nitric oxide synthase, inducible. The data set is described as follows: Inhibition of human iNOS. An outline of the steps:
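HEK293 cells grown to about 70% confluence in DMEM with 10% FBS and pen/strep, then transiently transfected with human iNOS plasmid using Fugene 6 for 4 h at 37 °C, 10% CO₂. Cells replated at 5e5 cells/mL and treated at once with compound; 1400W (100 μM final) as positive control. After 18 h, NO read as DAN-nitrite fluorescence. EC₅₀ from three runs, 10-point curves, n = 8/point.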

A short description of data set [18]: Cmax in mouse at 1 mg/kg, iv and 10 mg/kg, po. The format is ADME, organism-based. Particulars: in vivo.
Data set [19] in a line: Plasma clearance in mouse at 1 mg/kg, iv and 10 mg/kg, po. The format is ADME, organism-based.
The species entered for data set [20] is Homo sapiens. The data set is described as follows: Selectivity for human iNOS over human eNOS. An outline of the steps:
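Ratio of EC₅₀ values from transiently transfected HEK293 cells. iNOS: plasmid, 18 h with compound, 1400W control, n = 8/point. eNOS: 15 μg human eNOS plasmid, 24 h with compound at 37 °C, then A23187 (83 nM final) for 18 h, SEITU (100 μM final) control, n = 3/point. NO read by DAN fluorescence; each EC₅₀ from three runs of 10-point curves.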

Calls of active or inactive are those of the source. Where only a bound is given, the exact number is not on record here.

T2 sequence (P35228 whole entry): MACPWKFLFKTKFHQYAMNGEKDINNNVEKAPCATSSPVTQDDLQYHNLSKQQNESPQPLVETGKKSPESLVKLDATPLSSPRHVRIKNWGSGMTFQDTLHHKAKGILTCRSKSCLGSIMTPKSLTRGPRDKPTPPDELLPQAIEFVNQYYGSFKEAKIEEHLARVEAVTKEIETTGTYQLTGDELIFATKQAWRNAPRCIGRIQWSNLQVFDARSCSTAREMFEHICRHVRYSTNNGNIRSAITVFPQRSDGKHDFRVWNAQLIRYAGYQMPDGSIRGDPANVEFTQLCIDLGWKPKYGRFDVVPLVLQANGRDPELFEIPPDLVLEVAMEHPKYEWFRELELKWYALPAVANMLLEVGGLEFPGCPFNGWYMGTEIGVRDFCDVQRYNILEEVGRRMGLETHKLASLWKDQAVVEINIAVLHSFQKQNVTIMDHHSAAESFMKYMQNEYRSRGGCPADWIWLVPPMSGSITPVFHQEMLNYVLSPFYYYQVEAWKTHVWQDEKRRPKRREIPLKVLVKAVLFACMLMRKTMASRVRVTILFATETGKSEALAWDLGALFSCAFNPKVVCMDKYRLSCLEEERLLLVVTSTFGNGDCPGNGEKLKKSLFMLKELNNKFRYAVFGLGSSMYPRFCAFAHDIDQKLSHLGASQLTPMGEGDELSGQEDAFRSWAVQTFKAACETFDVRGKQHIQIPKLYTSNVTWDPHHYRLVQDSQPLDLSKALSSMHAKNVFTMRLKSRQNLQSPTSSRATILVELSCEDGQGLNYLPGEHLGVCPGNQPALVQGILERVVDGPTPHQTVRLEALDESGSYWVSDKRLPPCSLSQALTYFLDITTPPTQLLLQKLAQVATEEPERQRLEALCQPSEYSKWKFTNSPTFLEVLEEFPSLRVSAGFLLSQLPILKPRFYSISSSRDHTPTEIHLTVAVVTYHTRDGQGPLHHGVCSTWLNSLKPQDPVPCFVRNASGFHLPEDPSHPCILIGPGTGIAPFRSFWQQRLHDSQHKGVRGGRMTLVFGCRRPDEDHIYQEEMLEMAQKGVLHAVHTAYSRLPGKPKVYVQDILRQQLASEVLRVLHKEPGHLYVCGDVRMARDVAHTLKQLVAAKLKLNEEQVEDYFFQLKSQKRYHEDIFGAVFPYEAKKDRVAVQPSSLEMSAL
T3 sequence (P29475 whole entry): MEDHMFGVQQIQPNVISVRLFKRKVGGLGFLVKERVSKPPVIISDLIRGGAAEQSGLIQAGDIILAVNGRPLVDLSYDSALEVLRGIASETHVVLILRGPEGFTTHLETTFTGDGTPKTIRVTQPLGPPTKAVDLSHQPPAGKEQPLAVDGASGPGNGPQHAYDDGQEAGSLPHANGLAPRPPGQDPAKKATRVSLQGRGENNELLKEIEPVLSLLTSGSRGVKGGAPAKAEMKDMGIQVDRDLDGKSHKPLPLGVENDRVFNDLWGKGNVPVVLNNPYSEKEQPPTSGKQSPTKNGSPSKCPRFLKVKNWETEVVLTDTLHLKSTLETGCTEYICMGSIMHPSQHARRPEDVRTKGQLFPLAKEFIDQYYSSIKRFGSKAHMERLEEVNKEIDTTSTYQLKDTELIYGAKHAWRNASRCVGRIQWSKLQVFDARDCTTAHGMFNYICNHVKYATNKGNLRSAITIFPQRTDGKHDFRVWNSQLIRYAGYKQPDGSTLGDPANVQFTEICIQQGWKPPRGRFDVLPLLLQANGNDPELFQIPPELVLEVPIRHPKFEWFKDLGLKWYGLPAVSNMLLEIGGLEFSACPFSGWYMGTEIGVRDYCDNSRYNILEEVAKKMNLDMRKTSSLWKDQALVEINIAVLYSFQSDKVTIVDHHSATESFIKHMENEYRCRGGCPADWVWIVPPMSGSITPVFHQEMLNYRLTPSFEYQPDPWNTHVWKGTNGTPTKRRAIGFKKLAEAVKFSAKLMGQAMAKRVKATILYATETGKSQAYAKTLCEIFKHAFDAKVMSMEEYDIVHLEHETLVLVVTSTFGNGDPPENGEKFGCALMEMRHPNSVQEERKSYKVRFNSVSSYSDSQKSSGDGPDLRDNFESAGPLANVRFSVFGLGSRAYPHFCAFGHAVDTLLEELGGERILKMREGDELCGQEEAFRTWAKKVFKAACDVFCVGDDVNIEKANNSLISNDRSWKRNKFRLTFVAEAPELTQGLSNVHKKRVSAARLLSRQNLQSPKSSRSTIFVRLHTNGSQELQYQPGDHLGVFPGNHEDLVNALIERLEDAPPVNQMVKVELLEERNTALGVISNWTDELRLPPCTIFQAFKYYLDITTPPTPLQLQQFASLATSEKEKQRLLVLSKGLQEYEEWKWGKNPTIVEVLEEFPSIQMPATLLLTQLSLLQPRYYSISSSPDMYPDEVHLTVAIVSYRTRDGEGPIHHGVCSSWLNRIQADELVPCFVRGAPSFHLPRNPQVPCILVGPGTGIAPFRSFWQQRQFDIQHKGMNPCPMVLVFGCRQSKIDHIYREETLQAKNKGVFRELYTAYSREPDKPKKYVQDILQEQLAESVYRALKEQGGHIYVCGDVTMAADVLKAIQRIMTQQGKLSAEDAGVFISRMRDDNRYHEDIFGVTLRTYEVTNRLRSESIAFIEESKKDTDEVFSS

`NCC1(CC(=O)O)CCCCC1` [GABAPENTIN]: in the data set with Mus musculus [1], the ED50 amounted to 110 mg/kg. Also, the Activity result in the data set on Mus musculus [2] is “Dose-dependent effect”. For the same molecule, the result with Mus musculus [3] was Active.
As to `CC(C)(C)c1nc2ccccc2n1Cc1cc(=O)[nH]c2c(F)c(F)ccc12`, the inhibition (in [4]; on Nitric oxide synthase 1 [9]) was under 50% throughout. In addition, the EC50 in data set [5] was 48 µM; on Nitric oxide synthase 1 [6], over 100 µM; at Nitric oxide synthase 3 it was over 100 µM. The Ratio EC50 in the data set filed under Homo sapiens [7] and in the data set listed under Homo sapiens [8] was over 2 each time. Further, in the data set on Liver, the t1/2 is given as over 120 min.
On to `O=c1cc(Cn2c(C3CCC3)nc3nccnc32)c2ccc(F)c(F)c2[nH]1`, for which, in the data set with Rhesus monkey, the inhibition result is “Active”. The outcome with Mus musculus [10] and with Mus musculus [11] was Active. Besides, the figures for the Ratio EC50 in the data set listed under Homo sapiens [7] and in the data set filed under Homo sapiens [8] were 3.3 and 180, respectively.
Regarding `Cc1ncsc1C(=O)N(Cc1cc(=O)[nH]c2c(F)cccc12)c1cccc(Cl)c1`, the clearance in [12] and in data set [19] was over 100 mL/min/kg in each case. Also, the bioavailability in data set [13] was found to be 7%. Moreover, the half-life in data set [14] and in data set [15] was 12 min each time. For the same molecule, the Vd in data set [16] stood at 1.6 L/kg. Inhibition in [17] was half-maximal at 0.011 µM (IC50). Moreover, in data set [18], the peak level (Cmax) was 1400 ng/mL. In addition, the Selectivity ratio in the data set listed under Homo sapiens [20] is over 2000.

A word on the ED50: it is the dose that gives a 50% effect, or the effect in half of the subjects. As a reminder, the inhibition is the share of the control response that was lost under treatment. A word on the EC50: it is the concentration at which the effect is half-maximal. As usually defined, the bioavailability is the share of a dose that reaches the circulation, judged against a reference dose that is usually intravenous. The term half-life denotes how long it takes for the measured level to halve. The term IC50 denotes the point on the concentration scale where inhibition reaches its midpoint. By Cmax is commonly meant the peak of the concentration-time curve.
